In publication PMC3825517 (Nature structural & molecular biology, 2013):
Each block holds one compound with its values, some of them ahead of it.

How the values were obtained:
DinF-BH [1] = target: T1, DinF-BH (Halalkalibacterium halodurans, UniProt Q9KAX3); experiment: Fluorescence polarization assay of R6G binding to purified DinF-BH; design: species or system Bacillus halodurans
T1 sequence (Q9KAX3 1-464): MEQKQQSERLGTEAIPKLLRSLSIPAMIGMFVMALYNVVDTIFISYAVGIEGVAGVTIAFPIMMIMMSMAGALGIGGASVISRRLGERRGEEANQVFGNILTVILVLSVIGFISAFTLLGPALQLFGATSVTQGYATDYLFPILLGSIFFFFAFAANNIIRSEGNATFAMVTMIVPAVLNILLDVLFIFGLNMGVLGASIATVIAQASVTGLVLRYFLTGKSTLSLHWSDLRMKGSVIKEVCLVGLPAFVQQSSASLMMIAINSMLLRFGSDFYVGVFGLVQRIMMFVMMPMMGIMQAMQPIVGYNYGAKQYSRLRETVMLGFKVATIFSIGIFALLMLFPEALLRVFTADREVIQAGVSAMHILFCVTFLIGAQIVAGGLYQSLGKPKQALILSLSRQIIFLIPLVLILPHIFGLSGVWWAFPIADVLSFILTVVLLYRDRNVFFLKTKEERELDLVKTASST

DinF-BH D40N mutant = target: T2, DinF-BH D40N mutant (Halalkalibacterium halodurans, UniProt Q9KAX3, D40N); experiment: Fluorescence polarization assay of R6G binding to purified D40N mutant; design: species or system Bacillus halodurans
T2 sequence (Q9KAX3 1-464 D40N): T1 sequence (Q9KAX3 1-464)
Summary of the method: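 Each protein concentration was read after a 10-min incubation. Kd comes from the binding isotherm, three titrations, SD. For pH dependence the binding solutions spanned pH 5.5–9.0, fitted to Kd = (1 + [H+]/Ki)Kmin.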

DinF-BH [2] = target: T1, DinF-BH; experiment: Drug-H+ antiport assay in everted membrane vesicles containing DinF-BH; type: biochemical, Bacillus halodurans; conditions: 250 μM TPP, acridine orange fluorescence
NorM-NG = experiment: Drug-H+ antiport assay in everted membrane vesicles containing NorM-NG; type: biochemical, Neisseria gonorrhoeae; conditions: 250 μM TPP, acridine orange fluorescence
DinF-BH [3] = target: T1, DinF-BH; experiment: Fluorescence measurement of H+-release upon drug binding; type: biochemical, Bacillus halodurans; conditions: 4 μM protein, 250 μM TPP, fluoresceine pH indicator, repeated three times
Summary of the method: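 Purified transporter was dialysed against 10% (vol/vol) glycerol, 50 mM NaCl and 0.03% (wt/vol) DDM, then diluted to 4 μM in the same buffer with 2 μM fluoresceine as pH indicator. The sample was stirred, and fluorescence was read at excitation 494 nm and emission 521 nm. TPP was added to 250 μM. Three repeats.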

SMILES: CC/N=c1\cc2oc3cc(NCC)c(C)cc3c(-c3ccccc3C(=O)OCC)c-2cc1C [R6G, rhodamine 6G]
Kd (DinF-BH [1]): 3.1 ± 0.4 µM | Kd (DinF-BH D40N mutant): 107 ± 4.1 µM

H+ efflux (fluorescence dequenching) on addition of substrate, DinF-BH vesicles (DinF-BH [2]): elicited efflux of H^+ | stoichiometry of H+ released per DinF-BH upon drug binding (DinF-BH [3]): 1.00 ± 0.07 H^+ per DinF-BH
SMILES: c1ccc([P+](c2ccccc2)(c2ccccc2)c2ccccc2)cc1 [TPP, tetraphenylphosphonium]
H+ efflux (fluorescence dequenching) on addition of substrate, NorM-NG vesicles (NorM-NG): no response

SMILES: C(=NC1CCCCC1)=NC1CCCCC1 [dicyclohexylcarbodiimide]
effect of treatment of DinF-BH on the binding of R6G (DinF-BH [1]; treatment of DinF-BH with the chemical): abolished the binding of R6G
